Assay results taken from ChEMBL document CHEMBL3797094, “Turmeric Sesquiterpenoids: Expeditious Resolution, Comparative Bioactivity, and a New Bicyclic Turmeronoid” (J Nat Prod, 2016).
Calls of active or inactive are those of the source. The rule behind the calls is not given here.

What was measured:
[1] = species: Homo sapiens; assay: Activation of NF-kappaB (unknown origin) in NIH/3T3-KBF-Luc cells at 1 to 50 uM coincubated with TNF-alpha after 6 hrs by luciferase reporter gene assay; assay type: cell-based
Method in brief: (§1)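 NIH-3T3-KBF-Luc fibroblasts (15 × 10⁴ cells/mL) were kept at 37 °C and 5% CO2 in DMEM with 10% heat-inactivated FBS. Cells were preincubated with the compounds at rising concentrations, then stimulated with TNFα for 6 h. They were PBS-washed and lysed for 15 min at rt in Tris-phosphate pH 7.8 with 1% Triton X-100. Luciferase was read in the supernatant, with TNFα alone set as 100%.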

[2] = target: Hypoxia-inducible factor 1-alpha (Homo sapiens) (UniProt Q16665); assay: Inhibition of DFX induced HIF-1 alpha (unknown origin) activation in NIH/3T3-EPO-Luc cells at 1 to 50 uM after 6 hrs by luciferase reporter gene assay; assay type: cell-based
Hypoxia-inducible factor 1-alpha (Homo sapiens), sequence (Q16665 whole entry, looked up): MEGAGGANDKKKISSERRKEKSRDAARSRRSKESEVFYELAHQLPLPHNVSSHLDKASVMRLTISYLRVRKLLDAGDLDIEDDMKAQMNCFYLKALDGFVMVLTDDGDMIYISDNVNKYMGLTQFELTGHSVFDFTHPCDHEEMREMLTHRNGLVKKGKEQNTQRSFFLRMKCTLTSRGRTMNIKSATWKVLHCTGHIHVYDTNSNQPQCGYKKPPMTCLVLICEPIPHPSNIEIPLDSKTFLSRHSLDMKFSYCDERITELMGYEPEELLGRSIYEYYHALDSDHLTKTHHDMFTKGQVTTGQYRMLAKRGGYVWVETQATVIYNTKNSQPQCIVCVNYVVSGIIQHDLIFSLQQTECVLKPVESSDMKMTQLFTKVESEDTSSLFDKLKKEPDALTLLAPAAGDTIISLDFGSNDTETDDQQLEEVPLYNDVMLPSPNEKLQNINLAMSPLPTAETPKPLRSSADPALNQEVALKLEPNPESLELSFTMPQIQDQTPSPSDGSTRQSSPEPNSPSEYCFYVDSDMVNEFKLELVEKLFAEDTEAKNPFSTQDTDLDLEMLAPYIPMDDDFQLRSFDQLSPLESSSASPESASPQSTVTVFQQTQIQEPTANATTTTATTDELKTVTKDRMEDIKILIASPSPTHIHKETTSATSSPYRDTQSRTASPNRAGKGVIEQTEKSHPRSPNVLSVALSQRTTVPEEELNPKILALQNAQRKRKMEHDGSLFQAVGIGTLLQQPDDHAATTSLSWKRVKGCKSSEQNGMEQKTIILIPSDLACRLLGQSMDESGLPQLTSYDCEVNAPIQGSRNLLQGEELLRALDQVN
Method in brief: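 NIH-3T3-EPO-Luc cells (15 × 10⁴ cells/mL, DMEM with 10% FBS, 37 °C) were preincubated with the compounds at rising concentrations, then given DFX (150 μM) for 6 h. Luciferase was measured in the cleared Tris-phosphate/Triton lysate and expressed as fold induction over basal.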

[3] = target: Signal transducer and activator of transcription 3 (Homo sapiens) (UniProt P40763); assay: Inhibition of IFN gamma-induced STAT3 (unknown origin) activation in HeLa-STAT3-Luc cells at 1 to 50 uM after 6 hrs by luciferase reporter gene assay; assay type: cell-based
Signal transducer and activator of transcription 3 (Homo sapiens), sequence (P40763 whole entry): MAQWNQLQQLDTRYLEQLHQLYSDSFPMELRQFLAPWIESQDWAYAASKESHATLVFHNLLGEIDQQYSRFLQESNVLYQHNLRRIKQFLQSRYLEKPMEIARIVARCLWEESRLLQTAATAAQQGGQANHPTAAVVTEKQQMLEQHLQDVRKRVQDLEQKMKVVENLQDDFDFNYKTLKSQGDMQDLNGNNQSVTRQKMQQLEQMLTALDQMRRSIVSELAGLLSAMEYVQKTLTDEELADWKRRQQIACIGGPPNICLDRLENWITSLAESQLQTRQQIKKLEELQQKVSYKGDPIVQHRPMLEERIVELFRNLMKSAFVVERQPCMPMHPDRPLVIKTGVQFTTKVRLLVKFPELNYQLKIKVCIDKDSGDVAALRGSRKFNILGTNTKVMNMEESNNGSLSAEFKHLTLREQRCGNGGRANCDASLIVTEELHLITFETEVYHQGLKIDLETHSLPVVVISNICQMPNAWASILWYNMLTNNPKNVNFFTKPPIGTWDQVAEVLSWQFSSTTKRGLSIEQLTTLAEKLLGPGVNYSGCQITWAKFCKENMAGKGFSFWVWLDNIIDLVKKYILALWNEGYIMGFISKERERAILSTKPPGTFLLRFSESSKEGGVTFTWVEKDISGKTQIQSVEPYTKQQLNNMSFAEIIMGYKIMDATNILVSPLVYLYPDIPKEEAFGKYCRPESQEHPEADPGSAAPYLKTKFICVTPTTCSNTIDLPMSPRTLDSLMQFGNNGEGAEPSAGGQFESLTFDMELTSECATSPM
Method in brief: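 HeLa-STAT3-Luc reporter cells (15 × 10⁴ cells/mL, DMEM with 10% FBS, 37 °C, 5% CO2) were preincubated with the compounds at rising concentrations, then stimulated with IFNγ for 6 h. Lysate luciferase is expressed as percent inhibition, with IFNγ-induced activity set as 100%.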

[4] = target: T1, Nuclear factor erythroid 2-related factor 2 (Homo sapiens) (UniProt Q16236); assay: Activation of Nrf2 (unknown origin) in HaCaT-ARE-Luc cells at 1 to 50 uM after 6 hrs by luciferase reporter gene assay; assay type: cell-based
T1 sequence (whole entry): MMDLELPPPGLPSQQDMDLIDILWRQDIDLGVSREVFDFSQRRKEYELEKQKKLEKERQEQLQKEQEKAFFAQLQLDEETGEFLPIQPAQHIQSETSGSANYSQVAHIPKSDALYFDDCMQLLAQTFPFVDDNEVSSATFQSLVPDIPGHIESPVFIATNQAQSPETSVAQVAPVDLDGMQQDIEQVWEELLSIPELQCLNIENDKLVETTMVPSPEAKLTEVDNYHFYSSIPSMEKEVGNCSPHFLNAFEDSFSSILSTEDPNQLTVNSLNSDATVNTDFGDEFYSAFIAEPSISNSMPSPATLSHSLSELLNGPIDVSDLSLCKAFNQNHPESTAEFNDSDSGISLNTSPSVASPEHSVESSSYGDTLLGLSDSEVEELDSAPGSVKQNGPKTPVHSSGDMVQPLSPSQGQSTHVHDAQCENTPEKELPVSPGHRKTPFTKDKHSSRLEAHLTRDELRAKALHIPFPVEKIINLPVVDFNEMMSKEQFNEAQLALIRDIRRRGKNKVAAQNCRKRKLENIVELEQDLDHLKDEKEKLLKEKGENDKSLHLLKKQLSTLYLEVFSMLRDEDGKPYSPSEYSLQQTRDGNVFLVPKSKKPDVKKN
Method in brief: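 HaCaT-ARE-Luc cells (15 × 10⁴ cells/mL, DMEM with 10% FBS, 37 °C, 5% CO2) were exposed to the compounds alone at rising concentrations for 6 h. Cells were PBS-washed and lysed in Tris-phosphate pH 7.8 with Triton X-100. Luciferase activity in the cleared lysate is given as fold induction over basal.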

[5] = Inhibition of TNF alpha-induced NF-kappaB (unknown origin) activation in NIH/3T3-KBF-Luc cells after 6 hrs by luciferase reporter gene assay; assay type: cell-based; conditions: Homo sapiens; method in brief: as §1
[6] = species: Homo sapiens; assay: Inhibition of TNF alpha-induced NF-kappaB (unknown origin) activation in NIH/3T3-KBF-Luc cells assessed as suppression of IKappaB alpha phosphorylation at 1 to 50 uM preincubated for 15 mins followed by TNF alpha stimulation for 30 mins by western blot analysis; assay type: cell-based
Method in brief: (§2)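 NIH-3T3-KBF-Luc cells were treated with the compounds for 15 min, then stimulated with TNFα (30 ng/mL) for 30 min. Lysis used Hepes pH 8.0 buffer with 0.5% NP-40 and protease/phosphatase inhibitors (15 min, 4 °C), then 10000g for 10 min. After Bradford assay, 20 μg protein was run on 10% SDS-PAGE and blotted to nitrocellulose. Blocking was 5% milk overnight; phospho-protein detection was by ECL.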

[7] = tested on: HaCaT; assay: Cytotoxicity against human HaCaT-ARE-Luc cells assessed as cell viability at 1 to 50 uM after 12 hrs by YOYO-1 staining based fluorescence assay
[8] = tested on: HeLa; assay: Cytotoxicity against human HeLa-STAT3-Luc cells assessed as cell viability at 1 to 50 uM after 12 hrs by YOYO-1 staining based fluorescence assay
[9] = Cytotoxicity against mouse NIH/3T3-KBF-Luc cells assessed as cell viability at 1 to 50 uM after 12 hrs by YOYO-1 staining based fluorescence assay; conditions: nih3t3, 12 h
[10] = Cytotoxicity against mouse NIH/3T3-EPO-Luc cells assessed as cell viability at 1 to 50 uM after 12 hrs by YOYO-1 staining based fluorescence assay; conditions: nih3t3, 12 h
[11] = species: Homo sapiens; assay: Inhibition of TNF alpha-induced NF-kappaB (unknown origin) activation in NIH/3T3-KBF-Luc cells assessed as suppression of p65 phosphorylation at 1 to 50 uM preincubated for 15 mins followed by TNF alpha stimulation for 30 mins by western blot analysis; assay type: cell-based; method in brief: as §2

Row | Compound | Activity [1] | inhibition [2] | Activity [3] | Activity [4] | IC50 [5] [µM] | inhibition [6] | Activity [7] | Activity [8] | Activity [9] | Activity [10] | inhibition [11]
1 | C=C1C=C[C@H]([C@@H](C)CC(=O)C=C(C)C)CC1 | Active | inactive | inactive | Active | – | – | – | – | – | – | –
2 | CC(C)=CC(=O)C[C@H](C)c1ccc(C)cc1 | – | inactive | – | inactive | 22.7 | Active | Non-toxic | Non-toxic | Non-toxic | Non-toxic | Active
